Reference: ChEMBL document CHEMBL3779798, “Novel seleno- and thio-urea derivatives with potent in vitro activities against several cancer cell lines” (Eur J Med Chem, 2016)
Active and inactive are the calls of the source. The rule behind the calls is not given here.

Experiments:
[1] = Anticancer activity against human 1205 Lu cells assessed as inhibition of cell growth after 24 hrs by MTT assay; assay type: functional, cell-based
In short: (§1)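 MTT assay at 3,000 cells/well. Cells treated with DMSO or seven concentrations from 0.5 to 50 µM for 24, 48 or 72 h. MTT added 3 h before the end point; formazan dissolved in DMSO and read at 570 and 630 nm. IC50 is the concentration giving 50% growth inhibition. Media: PANC-1, BxPC3 and 1205Lu in DMEM; DU145 and A549 in RPMI 1640; HT29, HCT116 and RKO in McCoy's 5A, all with 10% FBS and pen/strep, at 37 °C and 5% CO2.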

A549 [2] = assay: Anticancer activity against human A549 cells assessed as inhibition of cell growth after 48 hrs by MTT assay; assay type: functional, cell-based; details: A549, 48 h; in short: as §1
A549 [3] = assay: Anticancer activity against human A549 cells assessed as inhibition of cell growth after 72 hrs by MTT assay; assay type: functional, cell-based; details: A549, 72 h; in short: as §1
[4] = Anticancer activity against human DU145 cells assessed as inhibition of cell growth after 72 hrs by MTT assay; assay type: functional, cell-based; details: DU-145, 72 h; in short: as §1
[5] = Anticancer activity against human HCT116 cells assessed as inhibition of cell growth after 24 hrs by MTT assay; assay type: functional, cell-based; details: HCT-116, 24 h; in short: as §1
[6] = Anticancer activity against human HCT116 cells assessed as inhibition of cell growth after 48 hrs by MTT assay; assay type: functional, cell-based; details: HCT-116, 48 h; in short: as §1
[7] = Anticancer activity against human HCT116 cells assessed as inhibition of cell growth after 72 hrs by MTT assay; assay type: functional, cell-based; details: HCT-116, 72 h; in short: as §1
RKO = assay: Anticancer activity against human RKO cells assessed as inhibition of cell growth after 24 hrs by MTT assay; assay type: functional, cell-based; in short: as §1
[8] = Anticancer activity against human PANC1 cells assessed as inhibition of cell growth after 72 hrs by MTT assay; assay type: functional, cell-based; details: PANC-1, 72 h; in short: as §1
HT-29 = assay: Potency index, ratio IC50 of 5-FU to IC50 of compound for anticancer activity against human HT-29 cells; assay type: functional
In short: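 Colon lines (McCoy's 5A, 10% FBS, penicillin/streptomycin, 37 °C, 5% CO2) seeded at 3,000 cells/well and exposed 24, 48 or 72 h to DMSO or seven concentrations across 0.5–50 µM. MTT added 3 h before end; formazan dissolved in DMSO, absorbance read at 570 and 630 nm. IC50 (50% growth inhibition) from curve fitting; index is the 5-FU IC50 divided by the compound IC50.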

[9] = Induction of cell death in human HCT116 cells at 2.5 uM after 24 hrs by calcein-AM and ethidium homodimer-1 staining based flow cytometry analysis (reference value: 1.1%); assay type: functional, HCT-116
HCT-116 [10] = assay: Decrease in number of viable cells in human HCT116 cells at 2.5 uM after 24 hrs by calcein-AM and ethidium homodimer-1 staining based flow cytometry analysis (reference value: 94.9%); assay type: functional
HCT-116 [11] = assay: Induction of apoptosis in human HCT116 cells assessed as viable cells at 1 uM after 24 hrs by annexin-V staining based flow cytometry analysis (reference value: 90.38%); assay type: functional; details: HCT-116, 24 h, read-out: Activity
HCT-116 [12] = assay: Induction of apoptosis in human HCT116 cells assessed as late apoptotic cells at 1 uM after 24 hrs by annexin-V staining based flow cytometry analysis (reference value: 1.06%); assay type: functional
HCT-116 [13] = assay: Induction of apoptosis in human HCT116 cells assessed as late apoptotic cells at 2.5 uM after 24 hrs by annexin-V staining based flow cytometry analysis (reference value: 1.06%); assay type: functional
HCT-116 [14] = assay: Induction of apoptosis in human HCT116 cells assessed as necrotic cells at 2.5 uM after 24 hrs by annexin-V staining based flow cytometry analysis (reference value: 0.72%); assay type: functional
HCT-116 [15] = assay: Induction of apoptosis in human HCT116 cells assessed as viable cells at 5 uM after 24 hrs by annexin-V staining based flow cytometry analysis (reference value: 90.38%); assay type: functional; details: HCT-116, 24 h, read-out: Activity
HCT-116 [16] = assay: Induction of apoptosis in human HCT116 cells assessed as necrotic cells at 5 uM after 24 hrs by annexin-V staining based flow cytometry analysis (reference value: 0.72%); assay type: functional
HCT-116 [17] = assay: Induction of apoptosis in human HCT116 cells assessed as viable cells at 1 uM after 24 hrs by caspase3/7 reagent based flow cytometry (reference value: 88.4%); assay type: functional; details: HCT-116, 24 h, read-out: Activity
HCT-116 [18] = assay: Induction of apoptosis in human HCT116 cells assessed as late apoptotic cells at 1 uM after 24 hrs by caspase3/7 reagent based flow cytometry (reference value: 2.28%); assay type: functional
HCT-116 [19] = assay: Induction of apoptosis in human HCT116 cells assessed as viable cells at 2.5 uM after 24 hrs by caspase3/7 reagent based flow cytometry (reference value: 88.4%); assay type: functional; details: HCT-116, 24 h, read-out: Activity
HCT-116 [20] = assay: Induction of apoptosis in human HCT116 cells assessed as necrotic cells at 2.5 uM after 24 hrs by caspase3/7 reagent based flow cytometry (reference value: 4.14%); assay type: functional
HCT-116 [21] = assay: Induction of apoptosis in human HCT116 cells assessed as viable cells at 5 uM after 24 hrs by caspase3/7 reagent based flow cytometry (reference value: 88.4%); assay type: functional; details: HCT-116, 24 h, read-out: Activity
HCT-116 [22] = assay: Induction of apoptosis in human HCT116 cells assessed as early apoptotic cells at 5 uM after 24 hrs by caspase3/7 reagent based flow cytometry (reference value: 5.18%); assay type: functional
HCT-116 [23] = assay: Induction of apoptosis in human HCT116 cells assessed as late apoptotic cells at 5 uM after 24 hrs by caspase3/7 reagent based flow cytometry (reference value: 2.28%); assay type: functional
HCT-116 [24] = assay: Induction of apoptosis in human HCT116 cells assessed as necrotic cells at 5 uM after 24 hrs by caspase3/7 reagent based flow cytometry (reference value: 4.14%); assay type: functional
HCT-116 [25] = assay: Reduction in Bcl2 level in human HCT116 cells after 24 hrs by western blot analysis; assay type: functional, cell-based
In short: (§2)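 HCT116 cells (6 × 10^5/well) treated with rising concentrations for 24 h. Lysed in RIPA with phosphatase and protease inhibitors and PMSF, cleared at 15,000 g for 10 min. Lysates resolved by SDS-PAGE, transferred to PVDF, probed overnight in the cold with primary antibodies, then peroxidase-linked secondary for 1–4 h at room temperature, detected by ECL; β-actin antibody used.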

HCT-116 [26] = assay: Reduction of XIAP level in human HCT116 cells after 24 hrs by western blot analysis; assay type: functional, cell-based; in short: as §2
HCT-116 [27] = assay: Decrease in whole PARP level in human HCT116 cells at 0.5 to 5 uM after 24 hrs by western blot analysis; assay type: functional, cell-based
In short: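 HCT116 cells (6 × 10^5/well) treated for 24 h. Whole-cell lysates made in RIPA buffer with phosphatase and protease inhibitors and PMSF, cleared at 15,000 g, resolved by SDS-PAGE and transferred to PVDF. Blots probed overnight in the cold with primary antibodies, then peroxidase-linked secondaries, and detected by ECL; β-actin antibody used.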

Which IC50 [1] does the source give for `Br.Br.N=C(N)[Se]Cc1nc2ccccc2nc1C[Se]C(=N)N` here?
Its IC50 is 3300 nM.

What about the IC50 (A549 [2]) of the same molecule?
The IC50 was 2000 nM.

What about the IC50 (A549 [3]) of the same molecule?
The IC50 was 1000 nM.

What about the IC50 [4] of the same molecule?
The IC50 was 1000 nM.

What about the IC50 [5] of the same molecule?
Its IC50 is 2900 nM.

What about the IC50 [6] of the same molecule?
The IC50 was 700 nM.

What about the IC50 [7] of the same molecule?
The IC50 was 700 nM.

And the IC50 (RKO)?
The IC50 was 3800 nM.

And the IC50 [8]?
The IC50 was 2000 nM.

What about the “Ratio IC50” value (HT-29) of the same molecule?
The value was over 50.

What about the Activity [9] of the same molecule?
Its Activity is 5.1%.

And the Activity (HCT-116 [10])?
Its Activity is 92.2%.

And the viability at 1 µM (HCT-116 [11])?
The viability at 1 µM was 78.1%.

And the Activity (HCT-116 [12])?
The Activity was 2.28%.

What about the Activity (HCT-116 [13]) of the same molecule?
The Activity was 11.64%.

What about the Activity (HCT-116 [14]) of the same molecule?
The Activity was 0.58%.

What about the viability at 5 µM (HCT-116 [15]) of the same molecule?
Its viability at 5 µM is 24.6%.

What about the Activity (HCT-116 [16]) of the same molecule?
The Activity was 0.68%.

What about the viability at 1 µM (HCT-116 [17]) of the same molecule?
Its viability at 1 µM is 87%.

And the Activity (HCT-116 [18])?
Its Activity is 2.64%.

And the viability at 2.5 µM (HCT-116 [19])?
The viability at 2.5 µM was 85%.

And the Activity (HCT-116 [20])?
The Activity was 2.78%.

What about the viability at 5 µM (HCT-116 [21]) of the same molecule?
The viability at 5 µM was 16.1%.

What about the Activity (HCT-116 [22]) of the same molecule?
The Activity was 27.66%.

And the Activity (HCT-116 [23])?
Its Activity is 50.26%.

What about the Activity (HCT-116 [24]) of the same molecule?
The Activity was 5.96%.

And the Activity (HCT-116 [25])?
The Activity was “Dose-dependent effect”.

What about the Activity (HCT-116 [26]) of the same molecule?
Its Activity is “Dose-dependent effect”.

What about the Activity (HCT-116 [27]) of the same molecule?
The Activity was “Active”.
